Drawing on PubChem BioAssay AID522 (The Scripps Research Institute Molecular Screening Center, 2006), this text covers activation for 101 compounds.

Each structure is given as a SMILES string. Among all 65,000 compounds or so, about 1,200 (1.8%) were called active.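 How the source made its calls: active means activation above the mean activation of all tested compounds plus 3 SD (cut at about 50% in these data); inactive means the rest.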 The list comes from a sample in which actives are over-represented; it also holds similar structures and randomly drawn compounds.

In this assay the target is Steroidogenic factor 1 (Homo sapiens) (UniProt Q13285). The assay can be described thus: SF-1 ligand-binding domain transactivation enhancers – cell-based, CHO-K1, Gal4-SF-1 LBD, luciferase luminescence, primary screen (AID 522). Particulars: CHO-K1 Gal4-SF-1 LBD luciferase reporter; at 10 µM; stronger effect = higher value; % increase over DMSO SF-1-specific signal. In outline: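 Test system: transient Gal4-SF-1 LBD reporter, CHO-K1; Amount: 4,000 CHO-K1 cells per well; Doses: 10 µM only; Timing: compound exposure 20 h at 37 °C; Signal: luciferase light emission; Read-out basis: percent activation relative to DMSO median and mock-transfected background; Control set: DMSO negative control and −SF1 background wells; Replicates: one test per compound.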
Sequence of Steroidogenic factor 1 (Homo sapiens) (Q13285 whole entry, looked up, the tested form may be a part): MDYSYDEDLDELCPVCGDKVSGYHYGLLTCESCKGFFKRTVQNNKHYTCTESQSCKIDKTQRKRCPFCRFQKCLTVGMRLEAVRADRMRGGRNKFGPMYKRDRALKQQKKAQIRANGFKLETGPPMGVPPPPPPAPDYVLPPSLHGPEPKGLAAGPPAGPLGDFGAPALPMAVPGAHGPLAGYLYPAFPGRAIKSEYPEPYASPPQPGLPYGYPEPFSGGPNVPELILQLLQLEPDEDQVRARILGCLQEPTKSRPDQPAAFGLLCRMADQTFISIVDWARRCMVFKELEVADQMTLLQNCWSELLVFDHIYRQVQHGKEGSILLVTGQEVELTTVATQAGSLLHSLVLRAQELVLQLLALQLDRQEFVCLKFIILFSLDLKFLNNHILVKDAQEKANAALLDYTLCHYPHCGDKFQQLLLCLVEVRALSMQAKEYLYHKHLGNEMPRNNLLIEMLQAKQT
For orientation: Reporter assays use an easily measured gene product as a stand-in for the process of interest.
For the compound `COc1ccc(CNC(=O)c2c(C)cc(=O)oc2C)cc1OC`, the activation is 7.4% (inactive). To `CCc1nnc(NC(=O)C2CCCN2S(=O)(=O)c2ccccc2)s1` (stereo unspecified) belongs -4.2% (inactive).

Take `COc1ccc(NC(=O)c2c(C)oc3c2CCCC3)cc1`: the activation is 26.5% (inactive). To `N#Cc1nc(COc2ccc(-c3ccccc3)cc2)oc1NCc1cccnc1` belongs -9.1% (inactive).

Take `O=S(=O)(Nc1ccc2nc(-c3ccco3)[nH]c2c1)c1ccccc1`: the activation was 53.5% (active). Turning to `CC(C)(C)NC(=O)c1cc(NC(=O)c2ccco2)cc(NC(=O)c2ccco2)c1`, the activation is 22% (inactive). In the case of `COc1ccc(S(=O)(=O)N2CCCC(C(=O)Nc3ccc(NC(=O)c4ccccn4)cc3)C2)cc1` (stereo unspecified) it was 63.3% (active); in that of `Cc1cccc(C)c1NC(=O)N1CC=C(n2c(=O)[nH]c3ccccc32)CC1`, -7.6% (inactive). In the case of `O=c1cc(Cn2nnc(-c3ccc(Cl)cc3)n2)nc2sccn12` it was -5.8% (inactive); in that of `CN(c1ccc(C(=O)N2CCc3ccccc3C2)cc1)S(C)(=O)=O`, 22.9% (inactive); in that of `O=C(CSc1nnc(-c2ccc(NS(=O)(=O)c3ccccc3)cc2)o1)NCC1CCCO1` (stereo unspecified), -0.8% (inactive). To `C=C(C)CSc1nc(N)c2c3c(sc2n1)CCC3` belongs 51.5% (active); to `COc1cccc(N2CCN(C3CC(=O)N(c4ccc(Cl)cc4)C3=O)CC2)c1` (stereo unspecified), -14.7% (inactive); to `O=C(Nc1cccc2cccnc12)c1cccc(N2C(=O)CCC2=O)c1`, 9% (inactive).

In the case of `CC(NC(=O)c1cc(-c2ccccc2)on1)c1ccccc1` (stereo unspecified), the activation was 1.6% (inactive). In the case of `O=C(O)CSCNC(=O)CC12CC3CC(CC(C3)C1)C2` it was -5.6% (inactive); in that of `CCCc1[nH]nc2c1C(c1c(C)nn(-c3ccccc3)c1Cl)C(C#N)=C(N)O2` (stereo unspecified), 6.3% (inactive). To `CCc1ccc(N2CC(C(=O)NC3=NCCS3)CC2=O)cc1` (stereo unspecified) belongs -7.9% (inactive).

For `Cc1ccc(C(=O)CSc2nc3ccccc3c(=O)n2N)o1`, the activation was 32.8% (inactive).

Turning to `Cc1nc2nc(SCC(=O)NCc3ccco3)nn2c(C)c1Cc1ccccc1`, the activation was 5.7% (inactive). In the case of `CCN(CCCCOC(=O)c1ccc(OC)c(OC)c1)C(C)Cc1ccc(OC)cc1` (stereo unspecified) it was -10.3% (inactive); in that of `CC(Sc1sc(=S)sc1SC(C)C(=O)O)C(=O)O` (stereo unspecified), -6.9% (inactive). For `Fc1cc(F)c2nc(N3CCOCC3)sc2c1`, the activation is 52.6% (active). In the case of `O=C(C1CCC(C(=O)N2CCCC2)CC1)N1CCCC1` (stereo unspecified) it was -2.5% (inactive); in that of `COc1ccc(OC)c(N=Cc2c(O)[nH]c3ccccc23)c1`, 0.1% (inactive); in that of `CCN(CC)C(=O)CCC(=O)Nc1ccc(C(=O)OC)cc1`, -4.8% (inactive). In the case of `CCc1nnc(NC(=O)CSc2nnc(COc3ccc(C#N)cc3)n2-c2ccccc2)s1` it was 0.6% (inactive); in that of `CC(C)c1ccc(NC(=O)NC2CCCCC2)cc1`, 100% (active). To `COc1ccccc1Cc1nc(-c2ccc(C)cc2)no1` belongs 16.4% (inactive); to `Cc1ccccc1-c1nnn(CC(=O)c2ccc(S(=O)(=O)N3CCCC3)cc2)n1`, -10.4% (inactive); to `COc1ccc2nc(NC(=O)c3ccc(Br)s3)sc2c1`, 72.8% (active). In the case of `O=C(Nc1ccccc1C(F)(F)F)c1cc(-c2ccc(O)cc2)on1`, the activation was 64.4% (active). In the case of `Cc1ccccc1N1C(=O)C2ON(c3ccccc3)C(c3ccncc3)C2C1=O` (stereo unspecified) it was 5.4% (inactive); in that of `O=C(Nc1ncccn1)c1cccs1`, 18.9% (inactive); in that of `O=C(NC1=NCCS1)c1ccc(Cl)s1`, 66.2% (active). To `CCOc1ccccc1Nc1nnc(SCC(=O)Nc2cc(C)on2)s1` belongs -12.5% (inactive); to `CCC(Oc1ccccc1)C(=O)NCc1cccnc1` (stereo unspecified), -4.9% (inactive).

Take `COc1ccc(N=Cc2c(O)[nH]c3ccccc23)cc1OC`: the activation was 60.4% (active). In the case of `CCOC(=O)c1sc(/N=C/Nc2nc(C)c(C(=O)OCC)s2)nc1C` it was -2% (inactive). As for `CC(=O)c1ccc(NC(=O)N[C@@H](Cc2ccccc2)C(=O)O)cc1`, the activation was -21% (inactive). To `COC(=O)c1ccc(NC(=O)C(C)N2C(=O)c3ccccc3C2=O)cc1` (stereo unspecified) belongs 11.6% (inactive); to `Cc1cccc(-n2nc3c(c2NC(=O)c2ccc(Br)o2)CSC3)c1C`, 9.6% (inactive); to `CCCCC(CCC(=O)Nc1ccc(C(=O)OCC)cc1)C(=O)O` (stereo unspecified), -8.4% (inactive). Turning to `CCc1ccccc1N(CC(=O)NCCSCc1ccco1)S(C)(=O)=O`, the activation was 4.6% (inactive). In the case of `COc1ccc(S(=O)(=O)N2CCCC2)c(C)c1C`, the activation was -8.5% (inactive). To `CCCCOc1ccc(NC(=O)CSCC(=O)OCC)cc1` belongs -6.4% (inactive); to `COc1ccccc1-c1cc(C(=O)N2CCCCC2)no1`, 82.1% (active). In the case of `O=C(NCc1ccccc1)C1C(=O)N(Cc2ccccc2)C(=O)C1C1(O)CCCC1` (stereo unspecified) it was -4.5% (inactive); in that of `CCOC(=O)c1ccc(-n2c(C)nc3c(cnn3-c3ccccc3C)c2=O)cc1`, 17.1% (inactive).

On to `CCCCOc1ccc(-c2ncc(C(=O)OCC)c(N)n2)cc1`, for which the activation was 49.8% (active). As for `COc1ccc2c(c1)CCc1c(C(=O)N3CCCC3)noc1-2`, the activation is 55.3% (active).

On to `COc1ccc(N2CCN(C(=O)CSc3nnc4ncccn34)CC2)cc1`, for which the activation is -2.5% (inactive). Take `CS(=O)(=O)c1ccc2nc(NC(=O)C3C4C=CC(C4)C3C(=O)O)sc2c1` (stereo unspecified): the activation was 8.1% (inactive). `Cc1ccc(S(=O)(=O)Nc2ccc3ncccc3c2)cc1`: the activation was -16.8% (inactive).

Regarding `CCC(=O)NC(=Nc1nc2ccccc2s1)NC(=O)CC`, the activation was 60.7% (active). Take `Cc1ccc(S(=O)(=O)N2CCC(N3CCCCCC3)CC2)cc1`: the activation is 10.8% (inactive). In the case of `COC(=O)c1sc(NC(=O)c2ccc(OC)cc2OC)nc1C` it was -57.8% (inactive); in that of `O=C(c1cc(-c2ccc(O)cc2)on1)N1CCCc2ccccc21`, 47.5% (inactive). In the case of `CCCn1c(O)c(CN2CCCC(C)C2)c(C)c(C#N)c1=O` (stereo unspecified) it was -4.9% (inactive); in that of `COc1cccc2sc(Nc3nc(C)c(C(C)=O)s3)nc12`, 109% (active); in that of `COC(=O)c1cc(Cl)c(NC(=O)c2ccco2)cc1OC`, -3% (inactive). In the case of `O=C(Cn1cnc2c(cnn2-c2ccc(F)cc2)c1=O)NCCc1ccccc1` it was -19.4% (inactive). Take `CC(C)Cc1cc(C(=O)NCCc2ccccc2)no1`: the activation is 80.7% (active). On to `CCCNC(=O)Nc1ccccc1C(=O)Nc1ccc(OC)cc1`, for which the activation is 7.4% (inactive). In the case of `COc1cc(OC)c(C(=O)NC2CCCCCC2)cc1OC` it was 2% (inactive). In the case of `Cc1cc(C(=O)NCCCc2ccccc2)no1` it was 16.8% (inactive); in that of `CCOC(=O)CSc1nnc(CNC(=O)c2ccco2)n1-c1ccc(F)cc1`, 3.4% (inactive). In the case of `CC(C)(C)c1csc(NC2=NS(=O)(=O)c3ccccc32)n1` it was 50.5% (active).

As to `CC(=O)Cc1nsc(NC(=O)c2csc3c2CCCC3)n1`, the activation is 18% (inactive). In the case of `Cn1nnc2cc(C(=O)NCCC3=CCCCC3)ccc21` it was 49.9% (active); in that of `O=C(O)Cc1ccc(NC(=O)c2cccs2)cc1`, -7.4% (inactive); in that of `COc1ccccc1N=C1SC(C)CN1C(=O)C1CCC1` (stereo unspecified), 1.8% (inactive). As to `CCSc1nc(C)nc2c1oc1ccccc12`, the activation was -10.2% (inactive). Take `Cc1ccc(-c2noc(CN3CCN(Cc4ccccc4)CC3)n2)cc1`: the activation is 16.7% (inactive). Turning to `Cc1ccc(C(=O)Nc2nnc(-c3cccs3)s2)cc1C`, the activation was 80.9% (active). As to `CCc1nnc(NC(=O)c2ccc(S(=O)(=O)NC3CCCCC3)cc2)s1`, the activation was 6.1% (inactive).

As to `c1ccc(CSc2nnc(-c3ccco3)c(-c3ccco3)n2)cc1`, the activation is 0.5% (inactive). In the case of `CN1CCN(CC(=O)Nc2sc3c(c2C#N)CCC(C(C)(C)C)C3)CC1` (stereo unspecified) it was 17.2% (inactive); in that of `CN(C(=O)c1ccno1)c1nnc(-c2cccnc2)s1`, -11.5% (inactive).

On to `CC(NC(=O)COc1ccccc1)C(=O)NC1=NCCS1` (stereo unspecified), for which the activation is -0.2% (inactive).

Turning to `C=CCn1c(C)cc(C(=O)CN2C(=O)c3ccccc3C2=O)c1C`, the activation was 27.3% (inactive). In the case of `CSC1=NCCN1C(=O)c1ccc(S(=O)(=O)N2CCOCC2)cc1`, the activation is -27.8% (inactive). `COc1ccc(NC(=O)C2CCCN(S(=O)(=O)c3cccc4cccnc34)C2)cc1` (stereo unspecified): the activation is 5.1% (inactive). In the case of `O=C(Cc1ccccc1)n1nc(-c2ccccc2)nc1NCc1ccco1` it was 50.5% (active); in that of `O=C(c1c(Cl)nc2sccn12)N1CCCc2ccccc21`, 4.7% (inactive).

`COC(=O)c1sc(NC(=O)c2csc3c2CCCC3)nc1C`: the activation is 50.9% (active). Take `O=C(Oc1cccnc1)c1cc2ccccc2oc1=O`: the activation was -8.6% (inactive). On to `CCOc1ccc(Nc2oc(Cc3ccccc3)nc2C#N)cc1`, for which the activation was 39.8% (inactive). With `Cc1occc1C(=O)Nc1nnc(-c2ccncc2)s1`, the activation was 20.4% (inactive). Take `CC(=O)Nc1ccn(Cc2c(F)cccc2Cl)n1`: the activation is 42.1% (inactive). In the case of `COc1cc2cc(CN(CCN3CCCC3)C(=O)Nc3ccccc3Cl)c(=O)[nH]c2cc1OC` it was -8.6% (inactive); in that of `CNC(=O)c1ccc2nc(NC(C)=O)sc2c1`, 6.1% (inactive).

In the case of `O=S(=O)(NCC1CCCO1)c1ccc2ccccc2c1` (stereo unspecified), the activation is -16.7% (inactive). To `CCOc1ccc2nc(NCCNS(=O)(=O)c3ccccc3)c(C#N)cc2c1` belongs 9.2% (inactive); to `CC(C)(C)NC(=O)Cn1nnc(-c2ccccc2Cl)n1`, 50% (active); to `COCCCNC(=O)Cn1cc(C(=O)C2CC2)c2ccccc21`, 1.7% (inactive). In the case of `CCc1ccccc1NC(=O)c1cccs1` it was -5.6% (inactive); in that of `c1ccc(CSc2nnc(-c3ccco3)n2Cc2ccccc2)cc1`, 76% (active); in that of `CN(C)Cc1c(C#N)c2ccccc2n1C`, -11.9% (inactive). In the case of `CCCC(=O)Nc1cccc(-c2cn3ccsc3n2)c1` it was 45.8% (inactive); in that of `O=C(COC(=O)c1ccccc1C(=O)c1ccccc1)c1ccco1`, -2.1% (inactive).
